# From PubChem BioAssay
# Runt-SMMHC FRET: inhibitors of RUNX1 Runt–CBFb-SMMHC binding, primary screen, biochemical, FRET, Cerulean-Runt, Venus-CBFb-SMMHC, uHTS; Runt-related transcription factor 1 (Homo sapiens) + Core-binding factor subunit beta …; Cerulean-Runt/Venus-CBFb-SMMHC FRET ratio 530/480, 1 h; inhibition, % at 20 µM; actives 0.74% (n = 220,000);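 active means mean inhibition across duplicate retests at 20 µM reaching about 50%, limit read from the data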;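 further: inhibitors lower the FRET ratio by blocking Runt binding to CBFb-SMMHC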
# Target sequence (Q01196 whole entry, looked up): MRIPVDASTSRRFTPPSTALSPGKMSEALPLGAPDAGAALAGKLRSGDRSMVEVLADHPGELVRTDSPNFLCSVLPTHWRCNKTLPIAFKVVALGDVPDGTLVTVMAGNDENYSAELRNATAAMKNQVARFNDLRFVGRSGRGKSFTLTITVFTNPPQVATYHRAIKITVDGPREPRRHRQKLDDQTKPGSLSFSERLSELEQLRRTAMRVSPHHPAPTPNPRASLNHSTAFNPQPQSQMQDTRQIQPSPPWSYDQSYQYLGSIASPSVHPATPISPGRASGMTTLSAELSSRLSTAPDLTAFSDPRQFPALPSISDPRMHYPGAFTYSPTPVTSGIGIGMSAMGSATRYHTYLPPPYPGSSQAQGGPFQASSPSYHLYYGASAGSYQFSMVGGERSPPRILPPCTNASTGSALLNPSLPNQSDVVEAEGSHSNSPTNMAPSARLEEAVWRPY
# Target sequence (Q13951 whole entry, looked up): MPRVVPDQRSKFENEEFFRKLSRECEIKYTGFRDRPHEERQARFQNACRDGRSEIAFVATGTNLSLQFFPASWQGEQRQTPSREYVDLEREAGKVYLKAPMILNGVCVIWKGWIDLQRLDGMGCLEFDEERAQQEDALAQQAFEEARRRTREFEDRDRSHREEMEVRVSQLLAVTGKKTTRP
# Runt-CBFb FRET: inhibitors of RUNX1 Runt–CBFb binding, primary screen, biochemical, FRET, Cerulean-Runt, Venus-CBFb, uHTS; AID 1496, 2009; Runt-related transcription factor 1 (Homo sapiens) + Core-binding factor subunit beta …; Cerulean-Runt/Venus-CBFb FRET ratio 530/480, 1 h; inhibition, % at 20 µM; actives 0.46% (n = 220,000);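 active means inhibition over about 50% at 20 µM in the single-dose screen, limit read from the data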
#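 test system = Cerulean-Runt domain fusion protein, energy donor | probe or stimulus = Venus-CBFb binding partner, 100 nM | incubation = two 1 h room-temperature incubations shielded from light | detection = fluorescence energy transfer, 422 nm excitation, 530/480 nm emission | measure = loss of energy transfer signal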
# FAS TE block: FAS thioesterase domain inhibitors, primary screen, biochemical, fluorescence intensity, uHTS | Fatty acid synthase (Homo sapiens), P49327 | recombinant FAS-TE, OMFH fluorogenic substrate, fluorescence endpoint | inhibition, % at 15 µM | actives 0.67% (n = 360,000) | AID 602261, 2012;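 active means compounds whose normalised, plate-corrected inhibition of enzyme fluorescence in the single-dose primary screen is 50% or more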
# RanGTP-Impb inh: inhibitors of RanGTP-importin-beta interaction, primary screen, biochemical, FRET, CFP-Ran, YFP-importin-beta, homogeneous | inhibition, % (concentration not given with the values) | actives 1.1% (n = 300,000) | cell-free CFP-Ran/YFP-importin-beta FRET ratio;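 active means more than half of the replicate wells show a fall in the fluorescence ratio signal beyond about 16%, limit read from the data, passing the limit was not always enough; inconclusive means exactly half of the replicate wells pass the set limit; inactive means fewer than half of replicates pass the limit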
# Calpain2 inh: inhibitors of pig calpain II, primary screen, biochemical, fluorogenic peptide substrate, 1536-well; inhibition, % at 16 µM; purified calpain II, 30 min; actives 0.37% (n = 220,000);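 active means inhibition above about 50%, limit read from the data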
# FAS-TE conf: FAS thioesterase domain inhibitors, confirmation, biochemical, fluorescence intensity, single concentration | shares compounds with FAS TE block | recombinant FAS-TE, OMFH fluorogenic substrate | inhibition, % at 15 µM | actives 45% (n = 2,300) | AID 624325, 2012;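 active means compounds inhibiting the enzyme by at least 50% at 15 µM in any one of the replicates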
# A number is an active result; - = inactive; ? = inconclusive; . = no result shown. Sampled rows, rich in hits. Any-hit rate of the full collection: about 2.1%.
SMILES,Runt-SMMHC FRET,Runt-CBFb FRET,FAS TE block,RanGTP-Impb inh,Calpain2 inh,FAS-TE conf
O=C1OCCN1C(=O)[C@H]1[C@H](c2ccc(Cl)cc2)C(c2ccc(F)cc2)=NN1c1ccc(Br)cc1,.,.,88,.,.,-
Cc1c(CNCCc2ccc(Cl)cc2)c(C(=O)O)c(C)n1-c1ccccc1,.,.,-,?,.,.
CC(C)CCNC(=O)C1CC(c2cccc([N+](=O)[O-])c2)=NO1 (stereo unspecified),-,-,52.7,-,-,58.5
CCCCCCCCCCCCN1[C@@H](CC(=O)O)c2cc(F)ccc2S1(=O)=O,.,.,59,-,.,75
COc1ccc(NS(=O)(=O)c2cc(NC(=O)c3cnc(C)cn3)ccc2N2CCCCC2)cc1,-,-,55.1,-,-,-
Cc1cccc(N2CCN(S(=O)(=O)c3ccc(-c4ccc(=O)[nH]n4)o3)CC2)c1C,.,.,-,-,.,.
CC(=O)N1CCN(S(=O)(=O)c2cccc(C(=O)OCC(=O)N(Cc3ccccc3)C(C)(C)C)c2)CC1,.,.,-,.,.,.
N#C/C(=C/c1ccc(N2CCCCCC2)o1)c1cccc(F)c1,-,-,-,?,-,.
Cc1ccccc1N=Nc1ccc(O)c2ncccc12,-,-,-,-,-,.
O=C(O)CN1C(=O)/C(=C\c2cccc(OCc3ccc(Cl)cc3Cl)c2)SC1=S,.,.,59,-,.,-
CC(C)COc1ccc(-c2nn(-c3ccccc3)cc2/C=C2/SC(=S)N(CC(=O)O)C2=O)cc1,.,.,78,-,.,-
Cc1c(C(=O)NCc2cccs2)sc(=O)n1Cc1ccc(S(=O)(=O)N(C)C)cc1,.,.,-,.,.,.
O=C(NCCCN=C1NS(=O)(=O)c2ccccc21)c1ccc(F)cc1,.,.,-,-,.,.
O=C1c2ccccc2C(=O)C1c1ccnc2ccccc12,-,-,-,-,-,.
COC(=O)C1=CN(C)C=C(C(=O)OC)C1c1ccc(O)c(OC)c1,-,-,-,-,-,.
Cc1c(Cl)cccc1N1C(=O)C(N2C(=O)c3cccc([N+](=O)[O-])c3C2=O)C1c1cccs1 (stereo unspecified),-,.,63,-,-,-
O=[N+]([O-])c1ccc(CSc2ccc(S(=O)(=O)N3CCOCC3)cn2)cc1,.,.,53,.,.,55
Cc1ccc(-n2c(SCC(=O)Nc3cc(S(=O)(=O)N4CCOCC4)ccc3Cl)nc3ccccc3c2=O)cc1,-,-,95,-,-,-
COc1cc(NC(=O)c2cc3nc(-c4ccccc4)cc(-c4ccccc4)n3n2)cc(OC)c1OC,-,-,52,-,-,-
CCN1C(=O)[C@H]2[C@@H](c3ccc(-c4ccc5c(c4)OCO5)cc3)N[C@@](Cc3ccccc3)(C(=O)OC)[C@H]2C1=O,.,.,67,.,.,-
Cc1ccc2c(c1)[C@H]1[C@H](CO2)[C@H](c2ccccc2)[C@]2(C)C(=O)Nc3ccc(F)cc3C(=O)N12,.,.,83,.,.,-
CN(Cc1ccc(C(C)(C)C)cc1)C(=O)Cc1ccc(S(=O)(=O)N2CCOCC2)s1,.,.,85.1,.,.,89.1
COc1cccc(/C=C2\CCC(C3CCCC3)C2=O)c1OC (stereo unspecified),.,.,-,-,.,.
CCOC(=O)c1cc2c(=O)n3ccccc3nc2n(C(C)C)c1=NC(=O)c1c(-c2c(F)cccc2Cl)noc1C,63,101,94,90,-,-
O=C(Nc1ccc(Cl)cc1)c1nc[nH]c1C(=O)NCCN(CCNC(=O)c1[nH]cnc1C(=O)Nc1ccc(Cl)cc1)CCNC(=O)c1[nH]cnc1C(=O)Nc1ccc(Cl)cc1,.,.,58.5,.,.,-
SMILES,Runt-SMMHC FRET,Runt-CBFb FRET,FAS TE block,RanGTP-Impb inh,Calpain2 inh,FAS-TE conf
CC(C)(C)OC(=O)CNC(=O)c1[nH]cnc1C(=O)N[C@@H](CCCCNC(=O)OC(C)(C)C)C(=O)OC(C)(C)C,-,-,87,?,-,92
CC(=O)c1c(N2CCN(c3ccccc3)CC2)nc(=S)n(-c2ccccc2)c1C,-,-,-,-,-,.
CCOC(=O)[C@H]1[C@H]2COc3ccc(Cl)cc3[C@@H]2N2C(=O)c3cc(OC)ccc3NC(=O)[C@@]12C,.,.,-,.,.,.
O=C(c1ccoc1)N1CCN(c2cc(-c3cccc(F)c3)nc3cc(-c4cccc(Cl)c4)nn23)CC1,.,.,-,.,.,.
Cc1ccc(S(=O)(=O)N2[C@H](C(C)C)[C@H]3[C@H]4C(=O)N(c5ccccc5)C(=O)[C@H]4CC(=O)[C@H]3[C@@H]2c2ccccc2)cc1,.,.,68,.,.,-
CC(=O)Nc1ccc(-c2ccnc3c2CC(C)(C(=O)Nc2ccc(C(C)C)cc2)O3)cc1 (stereo unspecified),.,.,-,.,.,.
O=c1[nH]c2ccccc2nc1/C=C/c1ccc(O)cc1,-,-,-,?,-,.
O=C1OCCN1C(=O)[C@H]1[C@H](c2ccc(F)cc2)C(c2ccc(F)cc2)=NN1c1ccc(Br)cc1,-,-,84,-,-,-
O=C(COC(=O)c1ncc(Cl)c(Cl)c1Cl)Nc1ccc(Cl)cn1,.,.,-,-,.,.
COc1ccc(CN(C(=S)Nc2ccccc2)C2CC(=O)N(c3ccc(F)cc3)C2=O)cc1 (stereo unspecified),-,-,-,-,-,.
S=c1[nH]cc(-c2ccccc2)n1-c1ccccc1Cl,-,-,-,-,-,.
CC(C)(C)OC(=O)NCc1ccc(CNC(=O)c2[nH]cnc2C(=O)NC2CCN(C(=O)OC(C)(C)C)CC2)cc1,.,.,54,.,.,-
COc1ccc([C@@H]2C[C@H]3[C@@H](CN2S(=O)(=O)c2ccccc2)C(=O)C[C@@H](c2ccc(OC)cc2)N3S(=O)(=O)c2ccccc2)cc1,.,.,76,.,.,-
CCN1CCN(S(=O)(=O)c2ccc(Cl)c(C(=O)N(C)Cc3ccc(C(C)(C)C)cc3)c2)CC1,.,.,59,.,.,45
COc1ccc(NS(=O)(=O)c2cc(NC(=O)c3ccc(Cl)cc3)ccc2N2CCOCC2)cc1,.,.,52.9,.,.,-
Nc1ccn([C@@H]2O[C@H](C(=O)N3CCSC3)[C@@H](O)[C@H]2O)c(=O)n1,.,.,-,.,.,.
CCn1c(=S)sc2c(=O)n(CC(=O)Nc3ccccc3OC)c(C)nc21,.,.,-,-,.,.
Cc1ccc(C)c(N2CCN(CCCNC(=O)Cn3c(=O)c4cccn4c4cccnc43)CC2)c1,.,.,-,-,.,.
Oc1c(C=Nc2ccc(Cl)cn2)sc2ccccc12,-,-,-,?,-,.
O=C(NC1CCCC1)C(c1ccc(F)cc1)N(C(=O)Cc1cccs1)c1ccc2c(c1)OCCO2 (stereo unspecified),-,-,-,-,-,.
